Sampled rows, rich in hits. Any-hit rate of the full collection: about 1.7%.
eIF4H inh: inhibitors of RNA binding by human eIF4H | eIF4H fluorescence polarization binding assay | Q15056 | 0.94% of 290,000 active | inhibition, % at 35 µM | AID 2012;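 further: calls also rest on retests at 20 µM and on dose response follow-up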
PABP FP inh: blocks human PABP binding to poly(A) RNA; P11940; fluorescence polarization; inhibition, % at 35 µM; 1% of 290,000 active;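 further: calls also rest on retests at 20 µM and on dose response follow-up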
Target sequence (P11940 whole entry, looked up): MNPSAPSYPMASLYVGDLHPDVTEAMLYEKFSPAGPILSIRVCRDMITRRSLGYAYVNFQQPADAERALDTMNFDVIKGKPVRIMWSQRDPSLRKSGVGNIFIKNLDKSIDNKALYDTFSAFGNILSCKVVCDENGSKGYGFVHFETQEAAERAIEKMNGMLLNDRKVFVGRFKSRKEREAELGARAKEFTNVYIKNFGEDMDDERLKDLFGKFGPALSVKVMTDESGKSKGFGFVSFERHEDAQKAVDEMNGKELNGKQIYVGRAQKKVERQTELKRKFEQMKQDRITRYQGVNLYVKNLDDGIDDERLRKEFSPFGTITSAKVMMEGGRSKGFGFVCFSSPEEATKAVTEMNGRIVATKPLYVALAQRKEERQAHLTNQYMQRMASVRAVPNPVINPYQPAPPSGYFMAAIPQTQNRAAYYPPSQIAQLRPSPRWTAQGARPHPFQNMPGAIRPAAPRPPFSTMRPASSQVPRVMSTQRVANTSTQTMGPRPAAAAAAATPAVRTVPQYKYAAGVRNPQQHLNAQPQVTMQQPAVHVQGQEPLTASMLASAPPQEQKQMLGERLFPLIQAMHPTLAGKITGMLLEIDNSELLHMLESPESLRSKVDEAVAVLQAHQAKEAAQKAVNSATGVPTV
MT1-MMP act inh: inhibitors of human MT1-MMP activation | P50281 | HT1080 RFP-PRO-GFP cells, GFP/RFP ratio fluorescence, overnight; percent of plate control window, DMSO zero | GFP/RFP ratio change, % at 20 µM | 0.061% of 360,000 active | AID 651647;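 active means GFP/RFP ratio change of at least 30% with cell ATP level not reduced by more than half and red fluorescence within 50% of control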
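Assay system: RFP-PRO-GFP reporter HT1080 cells; read-out basis: GFP/RFP fluorescence ratio; benchmarks: DMSO wells and RFP-L50D-GFP cells; doses: 20 µM single dose, 1% DMSO; schedule: overnight cell settling, then overnight compound exposure, 37 °C, 5% CO2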
SKN-1 inh: inhibitors of C. elegans SKN-1. C. elegans VP596 Pgst-4::GFP/RFP ratio, acrylamide-induced, 24 h. inhibition, % at 21.8 µM. 0.49% of 360,000 active;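 active means interference check ratio from 0.5 to 1.5 plus GFP to RFP signal ratio inhibition reaching or exceeding a fixed threshold, cut at about 30% in these data, passing the limit was not always enough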
MLLE-PAM2 inh: blocks PAM2 peptide binding to the PABP1 MLLE domain; P11940; inhibition, % at 20 µM; AID 588489; 0.36% of 360,000 active; GST-MLLE / FITC-PAM2 fluorescence polarization; in the data active means inhibition above about 35%, passing the limit was not always enough;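 further: plate controls were DMSO wells with GST-MLLE for no effect and wells lacking GST-MLLE protein for full effect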
Active calls of the source: *; ? = inconclusive; nt = no result shown; + = active, no number. Unless noted, how the calls were made is not given here.

SMILES | eIF4H inh | PABP FP inh | MT1-MMP act inh | SKN-1 inh | MLLE-PAM2 inh
CCOc1ccc(N2C(=O)C(Cl)=C(Nc3ccccc3O)C2=O)cc1 | 11* | 52 | -43 | 5 | -5
CCN(CC)c1ccc(C2NC(=O)c3ccccc3N2)cc1 (stereo not given) | nt | nt | 4 | 37* | -18
CC(C)(C)c1ccc(C(=O)CC(Sc2ccc(Cl)cc2)C(=O)O)cc1 (stereo not given) | -12 | -12 | -8 | 4 | 46*
CC1CCCCN1S(=O)(=O)c1ccc(C(=O)Nc2sccc2C(N)=O)cc1 (stereo not given) | 7 | 3 | 6 | 40* | 6
CC(=O)NNC(=O)CN1C(=O)/C(=C/c2ccccc2)SC1=S | 3 | 4 | 7 | 2 | 50*
FCCCOc1ccc(/C=N/OCc2ccc(Cl)cc2)cc1 | 3 | 2 | -5 | 42* | 4
CCOc1cccc(=O)c2c(C)oc(C)c12 | -1 | 21 | -220 | -9 | 44*
COc1ccc(C(=O)NC(C)c2nnc(SCc3ccc(Cl)c(Cl)c3)n2C)cc1 (stereo not given) | 12 | 40 | -4 | 5 | -100
CCN(CC(=O)Nc1c(F)cccc1F)C(=O)c1ccc2c(c1)OCO2 | nt | nt | 0 | -8 | -7
COC(=O)C1=C(C)N(Cc2ccccc2)C(=NCCCCO)N[C@H]1c1ccccc1 | 28 | 84* | nt | nt | nt
O=C(CSc1ncnc2ccccc12)NCc1ccco1 | 12 | 7 | -4 | 0 | 44*
COc1ccc(C2C(C#N)=C(N)SC(N)=C2C#N)cc1OC | ? | ? | -220 | 19 | 124
O=C(NCc1ccc(Cl)cc1)C1CCN(c2nnc(N3CCCC3=O)s2)CC1 | -8 | -4 | 2 | 37* | 3
O=C1c2ccccc2C(=O)N1CC1=CCS(=O)(=O)C1 | -7 | -3 | -8 | -15 | 39*
Oc1ccc(C[C@H]2CN([C@@H](Cc3ccc(O)cc3)CN3CCC[C@@H]3CN3C(=S)NC[C@@H]3Cc3ccccc3)C(=S)N2CC2CCCCCC2)cc1 | nt | nt | -4 | 14 | 18
O=C(O)COc1ccc2c(c1)O/C(=C\c1ccco1)C2=O | 77* | 54* | 0 | 3 | 10
CCN(CC(=O)Nc1c(F)cccc1F)C(=O)C1CCN(S(=O)(=O)c2ccc(C)cc2C)CC1 | nt | nt | 1 | 2 | -11
CNC(=O)c1[nH]cnc1C(=O)N[C@@H](Cc1ccccc1)C(=O)OC(C)(C)C | 93* | + | 5 | -3 | 5
CC(C)(C)N=Cc1c(O)ccc2oc3c(c12)CCCC3 | 47 | ? | -52 | -19 | 96
Nc1cc(=O)[nH]c(=O)n1CCCc1ccccc1 | nt | nt | 0 | 17 | 10
O=S(=O)(NC1CCCC1)c1cccc(-c2nnc(-c3ccccc3)o2)c1 | 7 | 0 | -1 | 9 | -2
Cc1c(NC(=S)NC(=O)C(C)(C)C)cccc1[N+](=O)[O-] | + | 120* | 1 | 6 | 34
COc1ccc(-c2oc3ccc(-c4cc(OC)c(OC)c(OC)c4)cc3c2C#Cc2ccsc2)cc1 | -3 | -1 | -6 | 1 | -11
O=C(N/N=C/c1cccc([N+](=O)[O-])c1)c1cc[n+](CCO)cc1 | -7 | 6 | 0 | 9 | -15
CN1C(=O)S/C(=C/c2cccn2-c2cccc(C(=O)O)c2)C1=O | 20 | 22 | -2 | -1 | 17
SMILES | eIF4H inh | PABP FP inh | MT1-MMP act inh | SKN-1 inh | MLLE-PAM2 inh
CCN(CC(=O)Nc1c(C(=O)OC)[nH]c2ccccc12)c1ccc2c(c1)OCO2 | 16 | 32 | -9 | -14 | 15
COc1ccc(CCNS(=O)(=O)c2ccc(-n3cnnn3)cc2)cc1OC | 2 | 9 | -1 | -13 | 0
O=c1[nH]c2cc3c(cc2cc1CN(CCc1ccccc1)Cc1nnnn1CC1CCCO1)OCO3 (stereo not given) | ? | 120* | -4 | 15 | 10
Cc1cc(OCC(=O)N2CCOCC2)ccc1[N+](=O)[O-] | -1 | -11 | 0 | -5 | -2
CCOC(=O)c1c(-c2ccccc2)csc1NC(=O)CSc1ccccc1 | 6 | 4 | -1 | 9 | -5
CCc1ccc(N2CSC3=C(C#N)C(c4cccs4)CC(=O)N3C2)cc1 (stereo not given) | 48 | 66 | -10 | 11 | -25
Cc1ccc(C)n1-c1ccc(C(=O)N/N=C/c2ccncc2)cc1 | 0 | -8 | 2 | -8 | -5
CSc1ccc(-c2nnn(Cc3ccc(Br)cc3)n2)cc1 | -1 | 3 | 0 | 36* | 4
C/C(=N/NC(=O)CNc1ccc(C)cc1)c1ccc(Cl)cc1 | -12 | -2 | -2 | 10 | -2
C#CC(CC)(CC)NC(=O)c1cc(S(=O)(=O)N2CCCCC2)ccc1N1CCOCC1 | nt | nt | -4 | -6 | -5
O=C(/C=C/c1ccccc1[N+](=O)[O-])NC1CCCC1 | -2 | -7 | -9 | -5 | 8
CCOC(=O)CNC(c1ccccc1)c1cc(Br)ccc1NC(=O)OCC (stereo not given) | 104* | 55* | -17 | 28 | 0
O=C(CNC(=O)c1ccccc1F)OCc1nc2ccccc2s1 | 6 | -10 | 0 | 4 | -9
CCn1c(SCC(=O)N2CCOCC2)nc2c([nH]c3ccccc32)c1=O | 0 | -9 | 0 | -11 | -3
CC(OC(=O)C1CC(=O)N(Cc2ccco2)C1)C(=O)Nc1ccccc1[N+](=O)[O-] (stereo not given) | nt | nt | -4 | 6 | 14
CCCc1nc2sc3c(SCC(=O)NCc4ccco4)ncnc3c2c2c1CCC2 | 78* | 58* | -4 | 4 | 10
O=C(NC(=S)Nc1ccccc1N1CCCCC1)c1ccco1 | 2 | 32 | -1 | -1 | 43*
[N-]=[N+]=NCC/C=C\C1NS(=O)(=O)OCC1O (stereo not given) | 0 | 7 | 1 | 9 | 6
O=C(NC1=C(Nc2ccc(Cl)cc2)C(=O)c2ccccc2C1=O)c1ccccc1 | 1 | -8 | 12 | 14 | 21
CCOC(=O)c1c(N)sc2c1CCS(=O)(=O)C2 | 18 | 38 | 1 | -7 | 39*
O=C1C(Cl)=C(NC(=O)c2ccccc2)C(=O)C(Cl)=C1NC(=O)c1ccccc1 | 0 | 25 | -4 | 7 | 57*
Cc1ccc(OC(C)C(=O)Nc2ccc3c(c2)n(C)c(=O)n3C)c(C)c1 (stereo not given) | nt | nt | 5 | 0 | -80
COc1ccc(NC(=O)Cn2c(-c3ccccc3)cn(-c3ccc(C)cc3)c2=O)cc1 | -13 | -1 | -1 | -12 | -7
Cc1ccoc1C(=O)NCc1occc1C(=O)O | 74* | 48 | 3 | 15 | 19
CCOC(=O)c1nnn(-c2nonc2N)c1COc1ccc(F)cc1 | -2 | 16 | -8 | 4 | 5
SMILES | eIF4H inh | PABP FP inh | MT1-MMP act inh | SKN-1 inh | MLLE-PAM2 inh
N#Cc1ccccc1NC(=O)CSc1cn[nH]n1 | 3 | -1 | -1 | -1 | 17
Cc1cc2ncn(-c3ncccc3[N+](=O)[O-])c2cc1C | -10 | 8 | -11 | -6 | 61*
Cc1ccc(OCC(=O)N/N=C/c2ccc([N+](=O)[O-])o2)cc1 | 23 | -7 | -4 | 2 | 3
CC(OC(=O)/C(C#N)=C/c1ccc(N(C)C)cc1)C(=O)N(C)c1ccccc1 (stereo not given) | nt | nt | -50 | 46* | -142
O=C(/C=C/c1ccco1)OCn1nnc2ccccc2c1=O | 68* | 4.6* | -1 | -4 | 5
O=c1/c(=C/c2ccco2)sc2n1CN(c1cccc(Br)c1)CN=2 | 51* | 74* | -3 | 27 | -83

Assay outcomes from PubChem BioAssay.
